Screening results as filed in PubChem BioAssay.
Apaf-1 inh: blocks human Apaf-1 apoptosome activity; inhibition, % at 20 µM; 330,000 compounds, 0.71% hits; reconstituted apoptosome caspase-3 activity, DEVD-Rh110 fluorescence; O14727; active = inhibition of at least 40% at 20 µM
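System: Apoptosome proteins | Medium: Hepes pH 7.5 with detergent and BSA | Also added: Cytochrome c trigger plus (Z-DEVD)2-Rh110 caspase-3 substrate | Incubation: 30 min compound preincubation, 50 min activation, room temperature | Detection: Rhodamine 110 fluorescence at Ex 480/Em 540 nm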
CTSL1 counter: cathepsin L1 inhibition, PFM18AAP counter-screen; inhibition, % at 5.96 µM; recombinant F. hepatica cathepsin L1, Z-Leu-Arg-MCA fluorescence; 300,000 compounds, 0.49% hits;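 active = inhibition above the mean of all tested compounds plus 3 SD, set per screening campaign, cut at about 17% in these data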
PP5 inh: blocks human protein phosphatase 5 activity | P53041 | purified PP5c, OMFP substrate fluorescence | inhibition, % at 6.7 µM | 320,000 compounds, 0.18% hits;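 active = inhibition above the campaign's mean inhibition across all tested compounds plus 3 SD, cut at about 9.5% in these data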
UCH37 DUB inh: inhibitors of human deubiquitinating enzyme UCH37; Q9Y5K5; purified proteasome/UCH37, Ub-AMC cleavage fluorescence; inhibition, % (no concentration beside the values); 330,000 compounds, 0.33% hits; AID 588478;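 active = mean inhibition over replicate wells above about 20%, limit read from the data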
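assay system = human UCH37 enzyme supplied as purified proteasome complex | amount = proteasome at 0.15 nM in the dispensed enzyme solution | schedule = 30 min compound-proteasome preincubation then 25 min substrate reaction, room temperature | measured by = fluorescence, ex 355 nm, em 460 nm | benchmarks = no-proteasome wells (full inhibition) and compound-free wells (no inhibition)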
PAD4 inh: inhibitors of human PAD4; inhibition, % at 6.36 µM; 330,000 compounds, 0.41% hits; AID 485272; recombinant PAD4, RCA probe fluorescence polarization;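 active = percent inhibition above a cutoff equal to the mean of all tested compounds plus 3 SD, cut at about 15% in these data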
Target sequence (Q9UM07 whole entry, looked up): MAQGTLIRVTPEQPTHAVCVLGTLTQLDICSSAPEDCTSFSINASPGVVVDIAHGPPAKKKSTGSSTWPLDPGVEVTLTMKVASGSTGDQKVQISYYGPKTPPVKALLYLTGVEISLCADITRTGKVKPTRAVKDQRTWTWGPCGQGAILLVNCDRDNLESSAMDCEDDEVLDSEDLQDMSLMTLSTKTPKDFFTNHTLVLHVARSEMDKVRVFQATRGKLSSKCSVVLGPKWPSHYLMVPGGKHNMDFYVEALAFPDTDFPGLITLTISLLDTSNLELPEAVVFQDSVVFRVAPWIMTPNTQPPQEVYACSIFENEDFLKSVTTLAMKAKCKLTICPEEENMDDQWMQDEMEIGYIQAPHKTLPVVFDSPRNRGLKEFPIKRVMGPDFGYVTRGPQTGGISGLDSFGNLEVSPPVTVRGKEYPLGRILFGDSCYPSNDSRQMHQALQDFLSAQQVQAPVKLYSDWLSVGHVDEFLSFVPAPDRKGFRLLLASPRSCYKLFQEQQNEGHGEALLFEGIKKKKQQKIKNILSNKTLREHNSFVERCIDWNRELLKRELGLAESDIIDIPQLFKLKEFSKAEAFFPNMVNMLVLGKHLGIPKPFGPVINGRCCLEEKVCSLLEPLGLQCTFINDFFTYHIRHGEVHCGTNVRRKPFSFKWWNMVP
GSTO1 inh: blocks human GSTO1 in RBBP9 counter-screen; 300,000 compounds, 1.1% hits; recombinant GSTO1, activity-based probe fluorescence polarization; AID 1974; inhibition, % at 5.96 µM; P78417;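 active = inhibition above the campaign mean inhibition plus 3 SD, cut at about 35% in these data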
GSTO1 inh conf: confirmation of human GSTO1 inhibitors; 2,400 compounds, 54% hits; recombinant GSTO1, probe fluorescence polarization; shares compounds with GSTO1 inh; inhibition, % at 5.96 µM;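 active = inhibition above the primary screen's cutoff, its mean inhibition plus 3 SD, cut at about 35% in these data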;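 note: loss of polarization as inhibitors block binding of rhodamine sulfonate ester activity probe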
GSTO1 ABPP inh: inhibitors of recombinant human GSTO1. shares compounds with GSTO1 inh. gel ABPP SE-Rh probe fluorescence. inhibition, % at 1 µM. 130 compounds, 30% hits;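 active = inhibition of the enzyme GSTO1 above about 75%, limit read from the data; inactive = inhibition below that limit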
Large screens that a line does not name were inactive (follow-up assays come after a bar, where shown). This is a sample that favours compounds with a hit; in the whole collection about 2% have one here.

Cc1ccc2[nH]c3ccccc3c(=O)c2c1	none
Cc1sc(NC(=O)c2ccco2)nc1-c1ccccc1	none
CC(=NNC(=O)c1ccccc1O)c1ccc(NC(=O)Cc2ccccc2)cc1	none (no result: Apaf-1 inh, CTSL1 counter, PP5 inh, PAD4 inh, GSTO1 inh)
O=[N+]([O-])c1ccc(O)c(/C=N/Nc2nn[nH]n2)c1	GSTO1 inh 47 (no result: UCH37 DUB inh) | GSTO1 inh conf inactive
N#Cc1c(SCC(=O)Nc2nncs2)sc2c(O)cc(=O)[nH]c12	GSTO1 inh 51 (no result: UCH37 DUB inh) | GSTO1 inh conf 63
CC1(S(=O)(=O)O)CC(=O)c2ccccc2C1=O (configuration not stated)	GSTO1 inh 74 | GSTO1 inh conf 74
COc1cc(-c2cc(=O)c3c(O)c(OC)c(OC)c(O)c3o2)ccc1O	GSTO1 inh 41.5 | GSTO1 inh conf inactive
CN1CCN(C2=C(Cl)C(=O)C(c3cnc(N4CCCCC4)s3)=C(Cl)C2=O)CC1	Apaf-1 inh 84.3, PAD4 inh 22.5, GSTO1 inh 83.8 | GSTO1 inh conf inactive
CN(O)/C=c1/ccc2c(n1)C(=O)C=CC=2	GSTO1 inh 64 | GSTO1 inh conf inactive
COc1ccc(CC(C)=NNC(=S)Nc2ccc(Cl)cc2)cc1	none (no result: Apaf-1 inh, CTSL1 counter, PP5 inh, PAD4 inh, GSTO1 inh)
COc1ccc(C=NOCc2ccc(Br)cc2)c(OC)c1	none (no result: Apaf-1 inh, CTSL1 counter, PP5 inh, PAD4 inh, GSTO1 inh)
Cc1ccc(Sc2oc(C=Nn3cnnc3)cc2Br)cc1	none (no result: Apaf-1 inh, CTSL1 counter, PP5 inh, PAD4 inh, GSTO1 inh)
COC(=O)CCCC1=CC2=C(c3ccccc3)C(=O)C(C)(OC(=O)C3CCCC3)C(=O)C2=CN1CCCCO (configuration not stated)	GSTO1 inh 45 | GSTO1 inh conf inactive
Cc1ccc(Cl)cc1NC(=O)CCC(=O)O	GSTO1 inh 64 | GSTO1 inh conf inactive
CCOC(=O)Cc1csc(NC(=O)Nc2ccc(OC(F)(F)F)cc2)n1	none
COc1ccc(NC(=S)NC(NC(=O)c2ccccc2Cl)C(Cl)(Cl)Cl)c([N+](=O)[O-])c1 (configuration not stated)	none
COc1ccc(S(=O)(=O)N2CCC(C(=O)N3CCc4ccccc4C3)CC2)cc1	none
CCCCOP(=O)(OCCCC)C1(NS(=O)(=O)c2ccccc2)C=CC(=O)c2ccccc21 (configuration not stated)	GSTO1 inh 50 | GSTO1 inh conf inactive
Nc1ccc2nc(-c3ccc(-c4nc5ccc(N)cc5[nH]4)cc3)[nH]c2c1	none (no result: UCH37 DUB inh)
CC(C)C(=O)Nc1ccc(C(=O)NNC(=S)NC(=O)c2ccco2)cc1	GSTO1 inh 45.5 | GSTO1 inh conf inactive
COC1=CC(=O)C(O)=C(CCCCCCC/C=C/CCCCCCCC2=C(O)C(=O)C=C(OC)C2=O)C1=O	GSTO1 inh 91 (no result: UCH37 DUB inh) | GSTO1 inh conf 90
C=CCn1c(NC(=O)c2ccc(Br)o2)c(S(=O)(=O)c2ccccc2)c2nc3ccccc3nc21	Apaf-1 inh 63, PAD4 inh 20, GSTO1 inh 65 | GSTO1 inh conf inactive
CC(=NNc1nc(C)cc(-c2ccccc2)n1)c1cccc(N)c1	none (no result: Apaf-1 inh, CTSL1 counter, PP5 inh, PAD4 inh, GSTO1 inh)
COc1cc2c(cc1NC(=O)CSc1nnc(Cc3cccs3)n1C)oc1ccccc12	GSTO1 inh 46 | GSTO1 inh conf inactive
Nc1nonc1-n1nnc(C(=O)NN=Cc2ccccc2)c1CSc1ccccc1	none (no result: Apaf-1 inh, CTSL1 counter, PP5 inh, PAD4 inh, GSTO1 inh)
COc1ccc(C2C(O)C(c3c[nH]c4ccccc34)=NN2C(=O)CCl)cc1 (configuration not stated)	CTSL1 counter 43, GSTO1 inh 88 | GSTO1 inh conf 93
Cc1cc(=O)[nH]c(N=N/C(=N/Nc2ccc(O)cc2)c2ccccc2)n1	GSTO1 inh 52 (no result: UCH37 DUB inh) | GSTO1 inh conf inactive
COC(=O)c1ccnc(C=NO)c1	none (no result: Apaf-1 inh, CTSL1 counter, PP5 inh, PAD4 inh, GSTO1 inh)
O=C1CC(NNc2nc3ccccc3s2)C(=O)N1c1ccccc1 (configuration not stated)	none
Cc1[nH]c2ccccc2c1C=NNC(=O)Cc1cccs1	none (no result: Apaf-1 inh, CTSL1 counter, PP5 inh, PAD4 inh, GSTO1 inh)
CCCc1ccc(C(=O)N2CCN(c3ccccc3OCC)CC2)cc1	GSTO1 inh 46 | GSTO1 inh conf inactive
COc1c(Cl)cc(Cl)cc1C=NNC(=O)c1nnn(-c2nonc2N)c1CN1CCC(C)CC1	none (no result: Apaf-1 inh, CTSL1 counter, PP5 inh, PAD4 inh, GSTO1 inh)
Cn1nc(C(F)(F)F)c(-c2ccc(Br)cc2)c1NC(=O)c1cccnc1	none
O=C(Cc1cccs1)NN=Cc1ccccc1	none (no result: Apaf-1 inh, CTSL1 counter, PP5 inh, PAD4 inh, GSTO1 inh)
Cc1ccc(N(CC2CO2)S(=O)(=O)c2ccc([N+](=O)[O-])cc2)cc1 (configuration not stated)	GSTO1 inh 87.7 (no result: UCH37 DUB inh) | GSTO1 inh conf 84.8 | GSTO1 ABPP inh inactive
CCN(CC)Cc1c(C(=O)NN=Cc2cccnc2)nnn1-c1nonc1N	none (no result: Apaf-1 inh, CTSL1 counter, PP5 inh, PAD4 inh, GSTO1 inh)
COc1ccccc1C(=O)Nc1nc(-c2cccs2)c(NC(C)=O)s1	GSTO1 inh 39 | GSTO1 inh conf inactive
O=C(CCl)NNC(=O)c1c(O)c2ccccc2[nH]c1=O	GSTO1 inh 89 | GSTO1 inh conf 97
COc1cccc(N=Nc2c(=O)[nH]n3c(C)cc(C)nc23)c1	GSTO1 inh 38 | GSTO1 inh conf inactive
CN(Cc1ccccc1)C(=O)CC(c1ccccc1)c1cc(Cl)ccc1O (configuration not stated)	GSTO1 inh 58 | GSTO1 inh conf inactive
CC1(C(=O)Nc2cccc(C(F)(F)F)c2)CO1 (configuration not stated)	GSTO1 inh 68 (no result: UCH37 DUB inh) | GSTO1 inh conf 85 | GSTO1 ABPP inh inactive
Cc1c(C(=O)c2no[n+]([O-])c2C(=O)c2cnn(C)c2C)cnn1C	GSTO1 inh 40 | GSTO1 inh conf inactive
CCOC(=O)C1C(=NO)CC(C)(O)C(C(=O)OCC)C1c1ccc(N(C)C)cc1 (configuration not stated)	none (no result: Apaf-1 inh, CTSL1 counter, PP5 inh, PAD4 inh, GSTO1 inh)
COc1ccc(C=NNC(=O)c2nn(-c3ccccc3)c(=O)c3c(N)scc23)cc1	none (no result: Apaf-1 inh, CTSL1 counter, PP5 inh, PAD4 inh, GSTO1 inh)
O=C(CCc1ccc(O)c(O)c1)N/N=C/c1ccc2c(c1)OCO2	GSTO1 inh 44 (no result: UCH37 DUB inh) | GSTO1 inh conf inactive
O=C(NCc1ccc2[nH]c3c(c2c1)CCCC3)N1CCOCC1	GSTO1 inh 49 (no result: UCH37 DUB inh) | GSTO1 inh conf 59
C=CCSC1=N/C(=C\c2sccc2C)C(=O)S1	none
O=[N+]([O-])c1ccc2[nH]c(O)c(N=NC(=S)Nc3cccnc3)c2c1	GSTO1 inh 41.7 | GSTO1 inh conf 65.4
COc1ccc2c3c(cccc13)C(=O)N(O)C2=O	none (no result: Apaf-1 inh)
O=C1c2c(O)cccc2Cc2cccc(O)c21	GSTO1 inh 45 | GSTO1 inh conf inactive
COc1cc(C(C2C(=O)CC(C)(C)CC2=O)C2C(=O)CC(C)(C)CC2=O)ccc1OC(C)=O	none
O=[N+]([O-])c1ccc2[nH]c(O)c(N=NC(=S)NCC3CCCO3)c2c1 (configuration not stated)	GSTO1 inh 40.3 | GSTO1 inh conf 45.4
